Laboratory results published in ChEMBL document CHEMBL5038577, “First-Time Disclosure of CVN424, a Potent and Selective GPR6 Inverse Agonist for the Treatment of Parkinson's Disease: Discovery, Pharmacological Validation, and Identification of a Clinical Candidate” (J Med Chem, 2021).
Calls of active or inactive are those of the source. The rule behind the calls is not given here.

Legend:
[1] = target: T1, G-protein coupled receptor 6 (Homo sapiens, UniProt P46095); experiment: Inverse agonist activity at human GPR6 expressed in CHO-K1 cells assessed as modulation of cAMP level incubated for 20 hrs by TR-FRET assay relative to control; type: functional, cell-based; conditions: filed as inverse agonist
Outline: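 T-REx-CHO-K1 cells stably carrying tetracycline-inducible human GPR6 were induced with 2.0 μg/mL doxycycline for 20 h at 37 °C. Constitutive activity was measured with no agonist. Compound in Krebs Ringer's buffer with 0.5% fatty-acid-free BSA was added for 45 min at 37 °C. Eu-cAMP tracer (10 min) and ULight anti-cAMP antibody (1 h, RT) followed for TR-FRET. Four-parameter logistic fit; ≥2 experiments, triplicate.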

[2] = target: T1, G-protein coupled receptor 6; experiment: Inverse agonist activity at human GPR6 expressed in CHO-K1 cells assessed as modulation of cAMP level incubated for 20 hrs by TR-FRET assay; type: functional, cell-based
Outline: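 T-REx-CHO-K1 cells stably carrying tetracycline-inducible human GPR6 were induced with 2.0 μg/mL doxycycline for 20 h at 37 °C. No agonist was added, since receptor constitutive activity is used. Compound in Krebs Ringer's buffer with 0.5% fatty acid free BSA for 45 min at 37 °C. cAMP read by Eu-cAMP tracer/ULight anti-cAMP antibody TR-FRET. Four-parameter logistic fit; EC50 is the mean of ≥2 experiments, triplicate concentrations.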

Homo sapiens [3] = organism: Homo sapiens; experiment: Selectivity for human GPR6 over human GRP12 assessed as fold change
Cytochrome P450 2D6 = Cytochrome P450 2D6 (Homo sapiens, UniProt P10635); experiment: Inhibition of CYP2D6 (unknown origin); type: ADME
hERG (KCNH2) = hERG (KCNH2) (Homo sapiens, UniProt Q12809); experiment: Inhibition of human ERG at 10 uM relative to control; type: toxicity
Homo sapiens [4] = organism: Homo sapiens; experiment: Selectivity for human GPR6 over human GRP3 assessed as fold change
Mus musculus [5] = experiment: Reversal of haloperidol-induced catalepsy in C57BL/6 mouse assessed as reduction in catalepsy at 0.3 mg/kg, ip measured after 120 min; type: functional, organism-based
Outline: (§1)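 Wild-type C57BL/6J and GPR6 knock-out male mice (n = 6/group): KW6002 at 0.3 mg/kg i.p. given with haloperidol 1 mg/kg i.p. Bar test at 120 min: bar 2' high, maximum 60 s, three trials averaged.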

Rattus norvegicus [6] = experiment: Reversal of haloperidol-induced catalepsy in Sprague-Dawley rat assessed as reduction in catalepsy at 0.6 mg/kg, ip measured after 120 min; type: functional, organism-based
Outline: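 Positive-control arm in male Sprague-Dawley rats (n = 9–10/group): A2A antagonist KW6002 at 0.6 mg/kg i.p., given together with haloperidol 1 mg/kg i.p. Bar test at 120 min: bar 6' high, up to 60 s, mean of three trials.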

Mus musculus [7] = experiment: Reversal of haloperidol-induced catalepsy in GPR6 knock out mouse assessed as reduction in catalepsy at 0.3 mg/kg, ip measured after 120 min; type: functional, organism-based; outline: as §1
Mus musculus [8] = experiment: Reversal of haloperidol-induced catalepsy in GPR6 knock out mouse assessed as reduction in catalepsy at 30 mg/kg, sc measured after 120 min; type: functional, organism-based
Outline: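 Male GPR6 knock-out mice (n = 6/group) received haloperidol 1 mg/kg i.p. with vehicle (10% DMSO, 0.5% methylcellulose) or compound 30 mg/kg s.c. at the same time. Bar test at 120 min: bar 2' high, up to 60 s, average of three trials.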

[9] = target: T1, G-protein coupled receptor 6; experiment: Displacement of 3H-RL338 from human GPR6 expressed in T-REx-CHO-GPR6 cells assessed as inhibition constant by competition binding assay; type: cell-based
Outline: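 Competition filtration binding on membranes from doxycycline-inducible T-REx-CHO cells expressing human GPR6 (15 μg/well). Tracer is 3H-RL-338, and test compound top concentration is 5 μM final. Buffer: 50 mM Tris pH 7.4, 50 mM NaCl, 6 mM MgCl2, 0.1% fatty acid free BSA, protease inhibitors. Incubated 2 h at room temperature, filtered, washed cold, scintillation counted. IC50 comes from a four-parameter fit; Ki by Cheng–Prusoff using the 3H-RL-338 Kd (2.4 or 5 nM, by batch).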

Rattus norvegicus [10] = experiment: Reversal of haloperidol-induced catalepsy in Sprague-Dawley rat assessed as reduction in catalepsy at 0.1 to 30 mg/kg, sc measured after 120 min; type: functional, organism-based; conditions: dose 0.1-30 mg/kg
Outline: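 Male Sprague-Dawley rats (n = 9–10/group) received haloperidol 1 mg/kg i.p. together with vehicle (10% DMSO, 0.5% methylcellulose) or compound at 0.1–30 mg/kg s.c. Bar test at 120 min: front paws placed on a bar 6' high, time recorded up to 60 s. Three trials were averaged.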

P-gp (MDR1, ABCB1) = P-gp (MDR1, ABCB1) (Homo sapiens, UniProt P08183); experiment: Substrate activity at P-gp (unknown origin) transfected in pig LLC-PK1 cells expressing MDR1 gene assessed as efflux ratio; type: ADME, cell-based
[11] = Permeability of compound across apical to basolateral side in pig LLC-PK1 cells expressing MDR1; type: ADME, cell-based, Sus scrofa; conditions: read-out: permeability
[12] = Intrinsic clearance in human hepatocytes; type: ADME, cell-based, Hepatocyte; conditions: read-out: CLH
[13] = Intrinsic clearance in human liver microsomes; type: ADME, Microsome; conditions: read-out: CLH
[14] = Lipophilicity, log D of compound; type: physicochemical; conditions: octanol/water
[15] = Unbound intrinsic clearance in human hepatocytes; type: ADME, cell-based, Hepatocyte
[16] = target: Voltage-gated inwardly rectifying potassium channel KCNH2 (Homo sapiens, UniProt Q12809); experiment: Inhibition of human ERG; type: toxicity
Chain of Voltage-gated inwardly rectifying potassium channel KCNH2 (Q12809 whole entry): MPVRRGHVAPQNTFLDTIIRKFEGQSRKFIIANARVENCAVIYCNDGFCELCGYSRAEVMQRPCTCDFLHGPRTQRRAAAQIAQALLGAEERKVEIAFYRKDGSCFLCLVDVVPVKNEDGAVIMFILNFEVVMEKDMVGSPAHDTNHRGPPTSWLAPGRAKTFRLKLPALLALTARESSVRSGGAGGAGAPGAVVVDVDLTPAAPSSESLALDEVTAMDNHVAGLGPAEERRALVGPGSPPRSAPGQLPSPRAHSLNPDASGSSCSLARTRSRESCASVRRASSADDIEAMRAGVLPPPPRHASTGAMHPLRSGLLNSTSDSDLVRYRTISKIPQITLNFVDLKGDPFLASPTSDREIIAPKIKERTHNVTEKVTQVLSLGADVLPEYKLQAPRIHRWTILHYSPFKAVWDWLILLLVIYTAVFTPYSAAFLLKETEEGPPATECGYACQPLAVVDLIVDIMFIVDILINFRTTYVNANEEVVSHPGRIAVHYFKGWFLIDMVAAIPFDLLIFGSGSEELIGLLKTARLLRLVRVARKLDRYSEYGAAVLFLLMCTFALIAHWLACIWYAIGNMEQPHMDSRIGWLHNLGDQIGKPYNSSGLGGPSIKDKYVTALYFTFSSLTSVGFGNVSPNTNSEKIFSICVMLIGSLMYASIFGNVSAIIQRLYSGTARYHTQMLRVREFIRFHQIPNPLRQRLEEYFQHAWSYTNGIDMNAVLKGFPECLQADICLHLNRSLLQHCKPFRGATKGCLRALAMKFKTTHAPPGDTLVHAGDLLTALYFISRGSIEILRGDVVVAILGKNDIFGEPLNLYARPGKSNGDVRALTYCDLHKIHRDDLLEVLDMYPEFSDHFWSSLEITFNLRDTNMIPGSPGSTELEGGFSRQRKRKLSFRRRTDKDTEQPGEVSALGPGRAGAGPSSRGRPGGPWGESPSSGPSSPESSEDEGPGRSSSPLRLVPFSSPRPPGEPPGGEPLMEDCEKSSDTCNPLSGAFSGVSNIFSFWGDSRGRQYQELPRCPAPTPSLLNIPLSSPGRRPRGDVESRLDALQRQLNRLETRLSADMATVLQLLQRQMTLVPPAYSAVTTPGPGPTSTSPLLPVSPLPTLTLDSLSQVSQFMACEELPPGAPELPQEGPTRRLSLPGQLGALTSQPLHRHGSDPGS

Chain of hERG (KCNH2) (Q12809 whole entry): as above
T1 sequence (P46095 whole entry): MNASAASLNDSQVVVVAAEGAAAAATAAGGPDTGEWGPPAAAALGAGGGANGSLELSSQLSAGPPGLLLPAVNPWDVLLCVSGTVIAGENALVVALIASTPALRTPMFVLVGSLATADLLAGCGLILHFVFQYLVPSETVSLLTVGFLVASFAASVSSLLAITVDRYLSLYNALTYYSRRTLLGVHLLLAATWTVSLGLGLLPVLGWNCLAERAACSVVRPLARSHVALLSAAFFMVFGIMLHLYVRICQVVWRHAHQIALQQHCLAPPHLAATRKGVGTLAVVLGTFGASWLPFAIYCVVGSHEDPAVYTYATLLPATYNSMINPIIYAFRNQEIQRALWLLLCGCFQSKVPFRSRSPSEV
Chain of Cytochrome P450 2D6 (P10635 whole entry): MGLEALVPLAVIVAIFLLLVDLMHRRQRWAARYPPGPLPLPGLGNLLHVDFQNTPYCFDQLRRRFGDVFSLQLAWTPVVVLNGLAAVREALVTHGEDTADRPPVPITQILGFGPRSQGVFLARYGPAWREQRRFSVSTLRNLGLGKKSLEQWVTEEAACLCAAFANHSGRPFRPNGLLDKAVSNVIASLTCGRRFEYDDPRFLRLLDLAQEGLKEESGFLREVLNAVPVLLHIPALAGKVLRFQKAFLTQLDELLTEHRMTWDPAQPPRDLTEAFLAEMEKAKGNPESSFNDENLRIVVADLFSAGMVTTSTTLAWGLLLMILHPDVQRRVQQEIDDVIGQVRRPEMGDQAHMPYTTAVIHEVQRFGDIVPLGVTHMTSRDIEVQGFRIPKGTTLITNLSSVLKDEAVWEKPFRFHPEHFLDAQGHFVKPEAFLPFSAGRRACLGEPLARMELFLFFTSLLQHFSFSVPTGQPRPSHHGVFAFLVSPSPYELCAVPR
Chain of P-gp (MDR1, ABCB1) (P08183 whole entry): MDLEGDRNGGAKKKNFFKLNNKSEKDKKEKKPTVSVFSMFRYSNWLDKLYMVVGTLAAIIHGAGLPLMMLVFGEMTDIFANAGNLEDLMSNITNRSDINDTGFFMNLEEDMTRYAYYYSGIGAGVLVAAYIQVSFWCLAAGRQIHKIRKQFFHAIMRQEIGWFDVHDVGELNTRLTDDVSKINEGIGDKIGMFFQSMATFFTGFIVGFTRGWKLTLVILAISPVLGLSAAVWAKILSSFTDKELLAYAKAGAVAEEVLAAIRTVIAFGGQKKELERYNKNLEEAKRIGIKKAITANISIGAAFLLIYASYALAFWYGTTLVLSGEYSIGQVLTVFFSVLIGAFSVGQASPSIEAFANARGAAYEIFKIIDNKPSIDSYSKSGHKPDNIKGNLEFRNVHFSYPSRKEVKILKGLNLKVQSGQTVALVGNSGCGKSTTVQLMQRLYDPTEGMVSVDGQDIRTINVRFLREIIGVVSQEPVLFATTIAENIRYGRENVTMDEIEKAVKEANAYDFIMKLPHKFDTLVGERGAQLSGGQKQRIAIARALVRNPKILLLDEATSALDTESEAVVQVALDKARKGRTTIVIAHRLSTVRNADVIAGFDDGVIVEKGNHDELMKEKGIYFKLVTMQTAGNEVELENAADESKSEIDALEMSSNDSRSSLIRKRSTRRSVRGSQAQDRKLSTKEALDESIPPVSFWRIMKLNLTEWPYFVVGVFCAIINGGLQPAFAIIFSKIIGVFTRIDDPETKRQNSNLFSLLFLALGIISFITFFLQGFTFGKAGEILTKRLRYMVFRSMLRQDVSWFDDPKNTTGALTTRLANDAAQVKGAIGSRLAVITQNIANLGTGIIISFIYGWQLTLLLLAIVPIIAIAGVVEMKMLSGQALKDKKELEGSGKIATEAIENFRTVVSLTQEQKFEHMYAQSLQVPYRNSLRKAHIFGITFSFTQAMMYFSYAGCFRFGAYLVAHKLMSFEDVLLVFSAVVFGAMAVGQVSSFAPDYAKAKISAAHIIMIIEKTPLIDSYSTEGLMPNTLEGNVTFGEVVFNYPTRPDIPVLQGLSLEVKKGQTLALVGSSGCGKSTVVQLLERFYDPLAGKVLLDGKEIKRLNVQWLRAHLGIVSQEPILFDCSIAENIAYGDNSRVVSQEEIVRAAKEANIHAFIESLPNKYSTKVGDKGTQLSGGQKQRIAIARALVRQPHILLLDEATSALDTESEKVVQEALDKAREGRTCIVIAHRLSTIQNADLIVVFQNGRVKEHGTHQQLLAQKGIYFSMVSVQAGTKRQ

Row | Structure (SMILES) | Emax [1] | EC50 [2] | fold change (FC) (Homo sapiens [3]) | IC50 (Cytochrome P450 2D6) | fold change (FC) (Homo sapiens [4]) | inhibition at 10 µM (hERG (KCNH2)) | other results
1 | COc1ccc2nc(N3CCN(Cc4cc(Cl)ccc4Cl)CC3)c(NC3CC3)nc2c1 | 90% | 4100 nM | – | – | – | – | –
2 | CN(C)C(=O)c1ccc2nc(NC3CC3)c(N3CCN(Cc4cc(Cl)ccc4Cl)CC3)nc2c1 | 105% | 90 nM | – | – | – | – | –
3 | Clc1ccc(Cl)c(CN2CCN(c3nc4ccncc4nc3NC3CC3)CC2)c1 | 102% | 55 nM | – | – | – | – | –
4 | CCn1c(=O)c2c(nc(/C=C/c3ccc(OC)c(OC)c3)n2C)n(CC)c1=O | – | – | – | – | – | – | Activity (Mus musculus [5]): Active; Activity (Rattus norvegicus [6]): Active; Activity (Mus musculus [7]): Active
5 | Cc1cc2nc(NC(C)C)c(N3CCN(Cc4ccc(F)cc4F)CC3)nc2cn1 | – | 51000 nM | 19 | 3980 nM | 5 | 13% | –
6 | Clc1ccc(Cl)c(CN2CCN(c3nc4ccccc4nc3NC3CC3)CC2)c1 | 89% | 2100 nM | – | – | – | – | –
7 | Cc1cc2nc(NC3CC3)c(N3CCN(Cc4ccc(F)cc4F)CC3)nc2cn1 | – | 29 nM | 78 | 3980 nM | 14 | 23% | –
8 | Cc1cc2nc(N3CCC(Oc4ccc(F)cc4F)CC3)c(NC3CC3)nc2cn1 | – | 95 nM | 105 | 6310 nM | 19 | – | –
9 | Cc1cc2nc(NC3CC3)c(N3CCC(Oc4ccc(F)cc4F)CC3)nc2cn1 | – | 29 nM | 105 | 6310 nM | 19 | 75% | –
10 | Cc1cc2nc(N3CCC(Oc4ccc(F)cc4F)CC3)c(NC(C)C)nc2cn1 | – | 61000 nM | 47 | 3980 nM | 19 | 71% | –
11 | CC(=O)N1CCc2nc(N3CCC(Oc4ccc(F)cc4F)CC3)c(N[C@@H]3CCOC3)nc2C1 | – | 38000 nM | – | – | – | – | CLint scaled [12]: 48 mL/min/kg; Ki [9]: 9.4 nM; efflux ratio (P-gp (MDR1, ABCB1)): 0.7; CLint scaled [13]: 62 mL/min/kg; logD [14]: 3.6; Papp A→B [11]: 17 ×10⁻⁶ cm/s; fraction unbound [15]: 0.51; IC50 [16]: 3500 nM

The next lines start with results.

Row | Emax [1] | EC50 [2] | fold change (FC) (Homo sapiens [3]) | IC50 (Cytochrome P450 2D6) | fold change (FC) (Homo sapiens [4]) | Structure (SMILES) | inhibition at 10 µM (hERG (KCNH2)) | other results
12 | 73% | 43000 nM | – | – | – | Cc1cccc(CN2CCN(c3nc4nonc4nc3NC3CC3)CC2)c1 | – | –
13 | 110% | 14000 nM | – | – | – | Cc1cccc(CN2CCN(c3nc4ccccc4nc3NC3CC3)CC2)c1 | – | –
14 | – | 16 nM | 27 | 6310 nM | 13 | Cc1cc2nc(NC(C)C)c(N3CCC(Oc4ccc(F)cc4F)CC3)nc2cn1 | 75% | –
15 | 110% | 53 nM | – | – | – | Clc1ccc(Cl)c(CN2CCN(c3nc4cnccc4nc3NC3CC3)CC2)c1 | – | –
16 | – | 21 nM | 14 | – | 9 | CC(C)Nc1nc2ccncc2nc1N1CCN(Cc2ccc(F)cc2F)CC1 | – | –
17 | – | 55 nM | 13 | – | 6 | CC(C)Nc1nc2cc(C#N)ncc2nc1N1CCC(Oc2ccc(F)cc2F)CC1 | – | –
18 | 107% | 174 nM | – | – | – | N#Cc1ccc2nc(N3CCN(Cc4cc(Cl)ccc4Cl)CC3)c(NC3CC3)nc2c1 | – | –
19 | – | 151 nM | – | 126 nM | – | Fc1ccc(F)c(CN2CCN(c3nc4cnccc4nc3NC3CC3)CC2)c1 | 40% | –
20 | 90% | 16000 nM | – | – | – | Cc1ccc2nc(N3CCN(Cc4cc(Cl)ccc4Cl)CC3)c(NC3CC3)nc2c1 | – | –
21 | – | 39 nM | 80 | 50.1 nM | 21 | Fc1ccc(CN2CCN(c3nc4cnccc4nc3NC3CC3)CC2)c(F)c1 | 40% | Activity (Mus musculus [8]): inactive; Ki [9]: 7 nM; Activity (Rattus norvegicus [10]): Dose-Dependent Effect; efflux ratio (P-gp (MDR1, ABCB1)): 0.5; Papp A→B [11]: 16 ×10⁻⁶ cm/s
22 | – | 89 nM | 69 | > 10000 nM | 21 | CC(C)Nc1nc2c(nc1N1CCC(Oc3ccc(F)cc3F)CC1)CCN(C)C2 | 36% | –
23 | – | 30 nM | 16 | > 10000 nM | 20 | CCC(=O)N1CCc2nc(N3CCN(Cc4ccc(F)cc4F)CC3)c(NC(C)C)nc2C1 | – | –
24 | 90% | 1200 nM | – | – | – | Fc1ccc2nc(N3CCN(Cc4cc(Cl)ccc4Cl)CC3)c(NC3CC3)nc2c1 | – | –
25 | – | 29 nM | 15 | – | 638 | Fc1ccc(Cl)cc1CN1CCN(c2nc3cnccc3nc2NC2CC2)CC1 | – | –
